Experiments:
[1] = Cmax in rat at 10 umol/kg, po; format: ADME, organism-based; parameters: dose 10 umol/kg, route oral; settings: in vivo
Summary of the method: (§1)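 Fasted male Sprague-Dawley rats dosed per orally at 10 µmol/kg. Three animals per administration per compound; plasma exposure and PK parameters derived.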

Liver microsomes [2] = experiment: Metabolic stability in human liver microsomes by glutathione trapping assay; format: ADME, Microsome
[3] = Tmax in rat at 10 umol/kg, po; format: ADME, organism-based; settings: in vivo; summary of the method: as §1
[4] = Clearance in rat at 3 umol/kg, iv; format: ADME, organism-based; settings: in vivo
Summary of the method: (§2)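 Fasted male Sprague-Dawley rats given a single intravenous dose of 3 μmol/kg. Three animals per administration per compound; plasma PK parameters derived.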

[5] = Half life in rat at 10 umol/kg, po; format: ADME, organism-based; settings: in vivo; summary of the method: as §1
Rattus norvegicus [6] = experiment: Dose normalized AUC in rat at 3 umol/kg, iv; format: ADME, organism-based; settings: in vivo; summary of the method: as §2
[7] = Half life in rat at 3 umol/kg, iv; format: ADME, organism-based; settings: in vivo; summary of the method: as §2
[8] = Oral bioavailability in rat at 10 umol/kg; format: ADME, organism-based; settings: in vivo; summary of the method: as §1
[9] = Volume of distribution at steady state in rat at 3 umol/kg, iv; format: ADME, organism-based; settings: in vivo, read-out: Vdss; summary of the method: as §2
Rattus norvegicus [10] = experiment: Dose normalised AUC in rat at 10 umol/kg, po; format: ADME, organism-based; settings: in vivo; summary of the method: as §1
Liver microsomes [11] = experiment: Intrinsic clearance in human liver microsomes; format: ADME, Microsome
Liver microsomes [12] = experiment: Intrinsic clearance in rat liver microsomes; format: ADME, Microsome
[13] = Oral bioavailability in rat in presence of 1-aminobenzotriazole; settings: in vivo

Compound	Stability (Liver microsomes [2])	CLH (Liver microsomes [11])	CLH (Liver microsomes [12])	also measured
COc1ncc(-c2cccc3c2C[C@H](NC(=O)c2ccc(OCCC(F)(F)F)nc2)CO3)cn1	Stable			Cmax [1]: 230 nM; Tmax [3]: 4.8 h; clearance [4]: 14 mL/min/kg; half-life [5]: 7.6 h; AUC/dose (Rattus norvegicus [6]): 1.2 kg·h/L; half-life [7]: 6.4 h; bioavailability [8]: 26%; Vd [9]: 7.2 L/kg; AUC/dose (Rattus norvegicus [10]): 0.32 kg·h/L
COc1cnc(-c2ccc(Cl)cc2CCNC(=O)c2ccc(COCC(F)(F)F)nc2)cn1		72 µL/min/µg		
COc1ncc(-c2ccccc2CCNC(=O)c2ccc(OCCC(F)(F)F)nc2)cn1		17 µL/min/µg	> 500 µL/min/µg	
COc1cnc(-c2ccccc2CCNC(=O)c2ccc(OCCC(F)(F)F)nc2)cn1	Unstable	124 µL/min/µg	129 µL/min/µg	
O=C(NCCc1ccccc1-c1cnc(OC(F)F)cn1)c1ccc(OCCC(F)(F)F)nc1		210 µL/min/µg	270 µL/min/µg	
O=C(NCCc1ccccc1-c1cccnc1)c1ccc(OCCC(F)(F)F)nc1	Unstable	160 µL/min/µg	> 500 µL/min/µg	
Cc1ncc(-c2ccccc2CCNC(=O)c2ccc(OCCC(F)(F)F)nc2)cn1	Unstable	11 µL/min/µg	> 500 µL/min/µg	
O=C(NCCc1ccccc1-c1ccc(CO)nc1)c1ccc(OCCC(F)(F)F)nc1		10 µL/min/µg	130 µL/min/µg	
Cc1ncc(-c2ccccc2CCNC(=O)c2ccc(COCC(F)(F)F)nc2)cn1	Unstable	< 10 µL/min/µg	< 10 µL/min/µg	
Cc1ncc(-c2ccccc2CCNC(=O)c2ccc(OCCOCC(F)(F)F)nc2)cn1		23 µL/min/µg	< 10 µL/min/µg	
Cc1ncc(-c2ccccc2CCNC(=O)c2ccc(C(=O)NCCCC(F)(F)F)nc2)cn1	Unstable	11 µL/min/µg	< 10 µL/min/µg	
Cc1ncc(-c2ccccc2CCNC(=O)c2ccc(CNCCC(F)(F)F)nc2)cn1		15 µL/min/µg	< 10 µL/min/µg	
COc1ncc(-c2cccc(C)c2CCNC(=O)c2ccc(OCCC(F)(F)F)nc2)cn1	Stable	65 µL/min/µg	32 µL/min/µg	Cmax [1]: 20 nM; Tmax [3]: 0.25 h; clearance [4]: 50 mL/min/kg; half-life [5]: 2.4 h; AUC/dose (Rattus norvegicus [6]): 0.33 kg·h/L; half-life [7]: 0.98 h; bioavailability [8]: 0.6%; Vd [9]: 2.4 L/kg; AUC/dose (Rattus norvegicus [10]): 0.002 kg·h/L
COc1ncc(-c2cccc(F)c2CCNC(=O)c2ccc(OCCC(F)(F)F)nc2)cn1	Unstable	< 10 µL/min/µg	13 µL/min/µg	
COc1ncc(-c2cccc(Cl)c2CCNC(=O)c2ccc(OCCC(F)(F)F)nc2)cn1	Unstable	17 µL/min/µg	< 10 µL/min/µg	
COc1ncc(-c2cccc(OC)c2CCNC(=O)c2ccc(OCCC(F)(F)F)nc2)cn1		45 µL/min/µg	17 µL/min/µg	
COc1ccc(CCNC(=O)c2ccc(OCCC(F)(F)F)nc2)c(-c2cnc(OC)nc2)c1		40 µL/min/µg	150 µL/min/µg	

Compound	Stability (Liver microsomes [2])	CLH (Liver microsomes [11])	CLH (Liver microsomes [12])	also measured
COc1ncc(-c2cccc(C#N)c2CCNC(=O)c2ccc(OCCC(F)(F)F)nc2)cn1	Stable	< 10 µL/min/µg	24 µL/min/µg	
COc1ncc(-c2ccccc2C(F)(F)CNC(=O)c2ccc(COCC(F)(F)F)nc2)cn1	Stable	< 10 µL/min/µg	13 µL/min/µg	Cmax [1]: 840 nM; Tmax [3]: 0.75 h; clearance [4]: 23 mL/min/kg; half-life [5]: 2.4 h; AUC/dose (Rattus norvegicus [6]): 0.71 kg·h/L; half-life [7]: 2 h; bioavailability [8]: 34%; Vd [9]: 1.4 L/kg; AUC/dose (Rattus norvegicus [10]): 0.24 kg·h/L
COc1ncc(-c2cccc(OC(F)F)c2CCNC(=O)c2ccc(OCCC(F)(F)F)nc2)cn1		< 10 µL/min/µg	190 µL/min/µg	
COc1ncc(-c2c(C)ccc(F)c2CCNC(=O)c2ccc(OCCC(F)(F)F)nc2)cn1		100 µL/min/µg	230 µL/min/µg	
COc1ncc(-c2c(C)ccc(F)c2CCNC(=O)c2ccc(OCC(F)(F)F)nc2)cn1	Stable	74 µL/min/µg	35 µL/min/µg	
COc1cnc(-c2c(C)ccc(F)c2CCNC(=O)c2ccc(COCC(F)(F)F)nc2)cn1	Unstable	61 µL/min/µg	88 µL/min/µg	Cmax [1]: 530 nM; Tmax [3]: 1.5 h; clearance [4]: 19 mL/min/kg; half-life [5]: 3.6 h; AUC/dose (Rattus norvegicus [6]): 0.91 kg·h/L; half-life [7]: 0.9 h; bioavailability [8]: 4%; Vd [9]: 1.5 L/kg; AUC/dose (Rattus norvegicus [10]): 0.03 kg·h/L
COc1cnc(-c2c(F)ccc(F)c2CCNC(=O)c2ccc(COCC(F)(F)F)nc2)cn1	Stable	44 µL/min/µg	45 µL/min/µg	Cmax [1]: 160 nM; Tmax [3]: 0.67 h; clearance [4]: 13 mL/min/kg; half-life [5]: 3 h; AUC/dose (Rattus norvegicus [6]): 1.3 kg·h/L; half-life [7]: 0.9 h; bioavailability [8]: 5%; Vd [9]: 0.85 L/kg; AUC/dose (Rattus norvegicus [10]): 0.06 kg·h/L
Cc1cnc(-c2c(F)ccc(F)c2CCNC(=O)c2ccc(COCC(F)(F)F)nc2)cn1	Stable	21 µL/min/µg	< 10 µL/min/µg	Cmax [1]: 250 nM; Tmax [3]: 0.5 h; clearance [4]: 24.6 mL/min/kg; bioavailability [13]: 40%; half-life [5]: 2.3 h; AUC/dose (Rattus norvegicus [6]): 0.68 kg·h/L; half-life [7]: 5.9 h; bioavailability [8]: 7%; Vd [9]: 1.74 L/kg; AUC/dose (Rattus norvegicus [10]): 0.05 kg·h/L
COc1cnc(-c2c(OC)ccc(F)c2CCNC(=O)c2ccc(COCC(F)(F)F)nc2)cn1		46 µL/min/µg	67 µL/min/µg	
COc1ncc(-c2cccnc2CCNC(=O)c2ccc(OCCC(F)(F)F)nc2)cn1	Stable	< 10 µL/min/µg	< 10 µL/min/µg	
COc1ncc(-c2ccc(C)nc2CCNC(=O)c2ccc(OCCC(F)(F)F)nc2)cn1	Stable	< 10 µL/min/µg	< 10 µL/min/µg	
COc1ncc(-c2cc(C)cnc2CCNC(=O)c2ccc(COCC(F)(F)F)nc2)cn1		< 10 µL/min/µg	< 10 µL/min/µg	
COc1ncc(-c2cccnc2C(C)CNC(=O)c2ccc(OCCC(F)(F)F)nc2)cn1 (stereo unspecified)		< 10 µL/min/µg	< 10 µL/min/µg	
COc1ncc(-c2cccnc2C(F)(F)CNC(=O)c2ccc(OCCC(F)(F)F)nc2)cn1		< 10 µL/min/µg	< 10 µL/min/µg	
COc1cnc(-c2ccccc2C(F)(F)CNC(=O)c2ccc(COCC(F)(F)F)nc2)cn1	Stable	< 10 µL/min/µg	16 µL/min/µg	Cmax [1]: 1400 nM; Tmax [3]: 0.33 h; clearance [4]: 11 mL/min/kg; half-life [5]: 2.8 h; AUC/dose (Rattus norvegicus [6]): 1.5 kg·h/L; half-life [7]: 1.2 h; bioavailability [8]: 27%; Vd [9]: 0.72 L/kg; AUC/dose (Rattus norvegicus [10]): 0.41 kg·h/L
COc1cnc(-c2cccc(F)c2C(F)(F)CNC(=O)c2ccc(COCC(F)(F)F)nc2)cn1	Stable	< 10 µL/min/µg	24 µL/min/µg	

From ChEMBL document CHEMBL2146409, “Phenethyl nicotinamides, a novel class of Na(V)1.7 channel blockers: structure and activity relationship” (Bioorg Med Chem Lett, 2012)
